Experiment [1] concerns the target T1, DNA topoisomerase 1 (Homo sapiens) (UniProt P11387).
T1 sequence (whole entry): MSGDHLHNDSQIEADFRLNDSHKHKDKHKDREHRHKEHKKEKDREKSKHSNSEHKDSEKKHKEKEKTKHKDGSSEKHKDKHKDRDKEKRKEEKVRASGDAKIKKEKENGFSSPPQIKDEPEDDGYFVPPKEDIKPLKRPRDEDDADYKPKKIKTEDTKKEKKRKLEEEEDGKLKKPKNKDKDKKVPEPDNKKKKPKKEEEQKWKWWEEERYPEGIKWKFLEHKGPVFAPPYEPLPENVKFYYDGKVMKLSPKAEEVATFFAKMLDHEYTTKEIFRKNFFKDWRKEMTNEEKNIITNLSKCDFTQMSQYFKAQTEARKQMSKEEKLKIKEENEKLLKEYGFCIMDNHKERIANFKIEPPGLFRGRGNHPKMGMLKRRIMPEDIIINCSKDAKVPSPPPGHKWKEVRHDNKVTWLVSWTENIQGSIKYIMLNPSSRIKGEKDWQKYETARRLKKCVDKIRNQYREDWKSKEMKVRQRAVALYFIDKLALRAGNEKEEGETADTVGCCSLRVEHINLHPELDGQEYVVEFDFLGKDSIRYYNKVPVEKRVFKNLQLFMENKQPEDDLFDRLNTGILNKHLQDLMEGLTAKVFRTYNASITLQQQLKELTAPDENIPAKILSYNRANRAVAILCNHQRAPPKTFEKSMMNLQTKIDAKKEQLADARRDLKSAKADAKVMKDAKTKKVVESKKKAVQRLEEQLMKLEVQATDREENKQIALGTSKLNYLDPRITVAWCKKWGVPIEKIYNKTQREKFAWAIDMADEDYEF
Put plainly: Poison activity at human DNA topoisomerase 1 assessed as increase in intensity of nicked form of DNA at 100 uM using pUC19 supercoiled plasmid DNA as substrate preincubated for 15 mins followed by DNA topoisomerase 1 addition measured after 30 mins by agarose gel electrophoresis. A digest of the protocol:
(§1)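 Supercoiled pUC19 plasmid was treated with human topoisomerase I, alone or with compound, and topoisomers were resolved by agarose gel electrophoresis. Poisoning, seen as nicked plasmid, was assessed on ethidium bromide-containing agarose gels at up to 100 μM compound.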

The nature of experiment [2]: Antiproliferative activity against human MCF7 cells after 72 hrs by MTT assay. To be noted: MCF7, 72 h. In kind it is functional, cell-based. A digest of the protocol: (§2)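 Tumour cells were grown as monolayers in DMEM with 10 % FBS, 2 mM L-glutamine, penicillin and streptomycin at 37 °C under 5 % CO₂. Tenfold dilutions from 10^-8 to 10^-4 M were applied for 72 h, followed by MTT read at 570 nm. IC50 came from linear regression of percentage growth; at least two experiments, quadruplicate points.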

Experiment [3] in a line: Binding affinity to duplex calf thymus DNA assessed as change in melting temperature at drug/DNA ratio of 0.5 by spectrophotometric analysis. Put shortly: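 Calf-thymus DNA at 20 μM was heated with or without compound at 10 or 20 μM (drug/base-pair ratio 0.5 or 1) in BPE buffer (6 mM Na₂HPO₄, 2 mM NaH₂PO₄, 1 mM EDTA, pH 7.1). A260 was read every minute from 20 to 100 °C, rising 1 °C per min, and ΔTm was derived.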

A short description of experiment [4]: Antiproliferative activity against human HCT116 cells after 72 hrs by MTT assay. In kind it is functional, cell-based. Particulars: HCT-116, 72 h. Put shortly: as §2
Experiment [5] is described as follows: Antiproliferative activity against human H460 cells after 72 hrs by MTT assay. In kind it is functional, cell-based. To be noted: NCI-H460, 72 h. A digest of the protocol: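 Tumour cells were grown as monolayers in DMEM with 10 % FBS, 2 mM L-glutamine, penicillin and streptomycin at 37 °C under 5 % CO₂. They were seeded at 3×10^4 cells/mL (HCT 116, H460) or 5×10^4 cells/mL (MCF-7). Tenfold dilutions from 10^-8 to 10^-4 M were applied for 72 h, followed by MTT read at 570 nm. IC50 came from linear regression of percentage growth; at least two experiments, quadruplicate points.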

The nature of experiment [6]: Binding affinity to duplex calf thymus DNA assessed as change in melting temperature at drug/DNA ratio of 0.25 by spectrophotometric analysis.
Experiment [7] deals with Escherichia coli. Put plainly: Binding affinity to negatively supercoiled pUC19 DNA assessed as DNA intercalation by measuring generation of positively supercoiled DNA up to 50 uM preincubated for 15 mins followed by human DNA topoisomerase 1 addition measured after 30 mins by agarose gel electrophoresis. A digest of the protocol: as §1
Experiment [8] in a line: Binding affinity to duplex calf thymus DNA assessed as induction of negative circular dichroic signal at 1 to 60 uM by circular dichroism analysis. A digest of the protocol: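 Calf-thymus DNA at 50 μM was incubated in BPE buffer with or without compound at 1, 5, 10, 20, 30, 40, 50 and 60 μM. CD spectra were recorded from 480 to 230 nm in a 10 mm cell at 20 °C. The compound alone at 60 μM was checked for intrinsic CD.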

The nature of experiment [9]: Binding affinity to duplex calf thymus DNA assessed as bathochromic shift at 20 uM by UV/visible spectroscopic analysis. Put shortly: (§3)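 Compound at 20 μM in BPE buffer (pH 7.1) was titrated with calf-thymus DNA at 1–140 μM in a 10 mm quartz cuvette. Spectra were recorded from 240 to 480 nm against a reference cuvette holding DNA at the same concentration.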
Experiment [10] in a line: Binding affinity to duplex calf thymus DNA assessed as hypsochromic shift at 20 uM by UV/visible spectroscopic analysis. Put shortly:
as §3

A short description of experiment [11]: Binding affinity to radiolabeled 265bp DNA (unknown origin) at 0.5 to 50 uM by DNase 1 footprinting analysis.
Experiment [12] can be described thus: Antiproliferative activity against human shGFP-fused HMLE cells after 72 hrs by MTT assay. In kind it is cell-based. A digest of the protocol:
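HMLE-shGFP cells were kept in a 1:1 mix of DMEM + 10 % FBS with insulin, hydrocortisone and HuMEC medium at 37 °C, 5 % CO₂. Agents were given as tenfold dilutions from 10^-8 to 10^-4 M for 72 h, then MTT absorbance was read at 570 nm. IC50 was interpolated by linear regression of percentage growth; at least two experiments, each point in quadruplicate.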

Experiment [13] is described as follows: Binding affinity to 0.5 to 480 uM of duplex […] (unknown origin) at 0.5 to 540 uM by fluorescence spectroscopic analysis. A digest of the protocol:
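Fluorescent compounds at 10 μM in BPE buffer (pH 7.1) were measured with and without rising calf-thymus DNA. Emission was scanned from 400 to 700 nm. K_sv was taken as the slope of the Stern–Volmer plot F₀/F = 1 + K_sv[ct-DNA].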

The nature of experiment [14]: Binding affinity to duplex calf thymus DNA assessed as change in melting temperature at drug/DNA ratio of 0.1 by spectrophotometric analysis.
Experiment [15] can be described thus: Binding affinity to duplex calf thymus DNA assessed as change in melting temperature at drug/DNA ratio of 0.05 by spectrophotometric analysis.

The structures appear in SMILES notation. Active and inactive are the calls of the source. The rule behind the calls is not given here. Some results are limits rather than exact numbers.

On to `N#Cc1c(N2CCCC2)c2ccc(N3CCCC3)cc2n2c1nc1ccccc12`, for which the outcome in experiment [1] was Active. The IC50 in [2] (read-out: IC50) was 2000 nM; in experiment [2] (read-out: pIC50 (converted)), 2000 nM; in experiment [4] (read-out: IC50), 2000 nM; in experiment [4] (read-out: pIC50 (converted)), 2000 nM; in [5] (read-out: IC50), 12000 nM; in experiment [5] (read-out: pIC50 (converted)), 12000 nM. Also, in experiment [3], the ΔTm was determined as 0.6 °C.
Turning to `N#Cc1c(N2CCNCC2)c2ccc(N3CCNCC3)cc2n2c1nc1ccccc12`, the ΔTm came out at 15.9 °C in experiment [6], 20.1 °C in experiment [3] and 5.1 °C in [14]. In addition, the inhibition entry in experiment [7] was “Active”. Further, the result in experiment [8], in experiment [9], in experiment [10], in experiment [11] and in experiment [13] was Active. Also, the IC50 in experiment [12] is 2000 nM; in experiment [2] (read-out: IC50), 1000 nM; in [2] (read-out: pIC50 (converted)) it was 1000 nM; in experiment [4] (read-out: IC50) it was 1500 nM; in experiment [4] (read-out: pIC50 (converted)) it was 1500 nM; in experiment [5] (read-out: IC50), 4000 nM. In addition, the IC50 in [5] (read-out: pIC50 (converted)) is 4000 nM.
For the compound `C[N+]1(C)CCN(c2ccc3c(N4CC[N+](C)(C)CC4)c(C#N)c4nc5ccccc5n4c3c2)CC1`, the inhibition entry in experiment [7] was “Active”. The outcome in experiment [8], in experiment [9], in experiment [10], in experiment [11] and in experiment [13] was Active. Also, the figures for the ΔTm in experiment [15] and in experiment [14] were 2.1 °C and 20.7 °C, respectively. Besides, the IC50 was greater than 100000 nM in experiment [2] (read-out: IC50); 500000 nM in experiment [2] (read-out: pIC50 (converted)); greater than 100000 nM in [4] (read-out: IC50); greater than 100000 nM in [4] (read-out: pIC50 (converted)); greater than 100000 nM in experiment [5] (read-out: IC50); 500000 nM in [5] (read-out: pIC50 (converted)).

For the origin of these results see ChEMBL document CHEMBL3865821, “Amino substituted benzimidazo[1,2-a]quinolines: Antiproliferative potency, 3D QSAR study and DNA binding properties” (Eur J Med Chem, 2016).
